Our source for the Activity, fold change (FC) and Tmax values is ChEMBL document CHEMBL4680370, “Discovery of Novel Small-Molecule FAK Activators Promoting Mucosal Healing” (ACS Med Chem Lett, 2021).

The target in data set [1] is Focal adhesion kinase 1 (Homo sapiens) (UniProt Q05397). The data set is described as follows: Activation of FAK in human Caco-2 cells assessed as increase in FAK Tyr397 phosphorylation at 10 nM incubated for 1 hr by Western blot analysis. To be noted: filed as activator. It counts as cell-based. The procedure, abridged:
(§1)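 Caco-2 cells were exposed to compound at 10 nM, with DMSO vehicle as control. At least eight separate experiments were run and the data pooled, reported as mean ± standard error.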

Data set [2] has the same target. The data set is described as follows: Activation of FAK in human Caco-2 cells assessed as fold increase in FAK Tyr397 phosphorylation at 10 nM incubated for 1 hr by Western blot analysis relative to control. It is filed as cell-based. Particulars: filed as activator. The procedure, abridged: as §1
Data set [3] has as its system Caco-2. The data set is described as follows: Induction of wound closure in human Caco-2 cells at 10 nM in presence of hydroxyurea measured upto 24 hrs by inverted light microscopy based wound healing assay. It counts as functional, cell-based. Particulars: time hrs <=24.
The target in data set [4] is Focal adhesion kinase 1 (Homo sapiens) (UniProt Q05397). The data set is described as follows: Activation of FAK in human Caco-2 cells assessed as increase in FAK Tyr397 phosphorylation incubated for 1 hr by Western blot analysis. It counts as cell-based. To be noted: filed as activator, dose 10-1000 nM. A general note: Immunoblotting shows a protein as a band on a membrane.

A short description of data set [5]: Toxicity in C57BL/6 mouse assessed as body weight at 900 ug/kg, ip administered for every 6 hrs for 3 days and measured on day 4 (reference value: 9.16 +/- 0.62 %). It is filed as organism-based. Particulars: in vivo, 0.9 mg/kg, dose 900 µg/kg.
For data set [6], the system named is Mus musculus. Description: Antiinflammatory activity against ischemic jejunal ulcer C57BL/6J mouse model assessed as ulcer area at 900 ug/kg, ip administered for every 6 hrs for 3 days and measured on day 4 by imaging analysis (reference value: 3.26 +/- 0.47 mm2). To be noted: dose 900 µg/kg; time 4 day.
Data set [7] is described as follows: Tmax in C57BL/6 mouse at 900 ug/kg, ip measured upto 12 hrs by LC-MS/MS analysis. It counts as ADME, organism-based. To be noted: in vivo, 0.9 mg/kg, dose 900 µg/kg. The procedure, abridged:
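Single intraperitoneal dose of 900 μg/kg in C57BL/6 mice. Compound was first dissolved in DMSO, then diluted in 100 μL normal saline (final DMSO 2.5% in the injected solution). Plasma concentration was followed over time after dosing.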

Values joined by “and” are separate entries in the source; they are usually repeats but may differ in a detail not shown here. Identical values can stand only once. Active and inactive are the calls of the source. The calls are words filed in the database; no cut-off is given here.

Focal adhesion kinase 1 (Homo sapiens), sequence (Q05397 2-1052 limits assumed): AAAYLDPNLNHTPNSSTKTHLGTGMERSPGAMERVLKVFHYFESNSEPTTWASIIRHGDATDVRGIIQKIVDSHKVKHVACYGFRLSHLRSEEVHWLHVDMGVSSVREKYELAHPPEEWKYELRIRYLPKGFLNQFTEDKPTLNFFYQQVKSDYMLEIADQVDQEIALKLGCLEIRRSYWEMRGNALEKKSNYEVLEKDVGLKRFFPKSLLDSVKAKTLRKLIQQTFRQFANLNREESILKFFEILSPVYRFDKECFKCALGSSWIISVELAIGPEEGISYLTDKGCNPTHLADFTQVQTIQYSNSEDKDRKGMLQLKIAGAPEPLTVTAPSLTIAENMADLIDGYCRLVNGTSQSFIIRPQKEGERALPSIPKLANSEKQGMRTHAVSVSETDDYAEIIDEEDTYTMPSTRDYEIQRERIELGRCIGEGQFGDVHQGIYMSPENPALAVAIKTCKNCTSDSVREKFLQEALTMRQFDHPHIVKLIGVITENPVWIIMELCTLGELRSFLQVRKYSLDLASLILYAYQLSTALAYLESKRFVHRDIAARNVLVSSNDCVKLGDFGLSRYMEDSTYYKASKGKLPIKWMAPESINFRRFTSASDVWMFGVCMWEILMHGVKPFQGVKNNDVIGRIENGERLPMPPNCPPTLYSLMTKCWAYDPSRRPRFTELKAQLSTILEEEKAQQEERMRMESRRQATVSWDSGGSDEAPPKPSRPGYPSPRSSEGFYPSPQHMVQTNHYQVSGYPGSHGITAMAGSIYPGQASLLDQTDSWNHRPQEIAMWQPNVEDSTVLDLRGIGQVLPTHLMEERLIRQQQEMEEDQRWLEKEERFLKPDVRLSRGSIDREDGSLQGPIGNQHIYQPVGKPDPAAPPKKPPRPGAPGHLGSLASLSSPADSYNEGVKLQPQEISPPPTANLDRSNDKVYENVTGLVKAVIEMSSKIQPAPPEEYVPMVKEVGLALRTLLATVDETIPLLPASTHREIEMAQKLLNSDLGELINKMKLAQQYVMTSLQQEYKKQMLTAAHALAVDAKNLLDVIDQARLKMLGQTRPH

For the compound `COc1ccc(C(CNC(=O)Nc2cc(C(F)(F)F)ccc2N2CCOCC2)N(C)C)cc1` (centres undefined), the result in data set [1] and in data set [3] was Active. Further, in data set [2], the fold change (FC) amounted to 1.4. In addition, the Activity entry in data set [4] was “Dose-dependent effect”.
As for `CN(C)C(CNC(=O)Nc1cc(C(F)(F)F)ccc1N1CCOCC1)c1ccccc1` (centres undefined), the fold change (FC) in data set [2] was 1.
Consider `O=C(Nc1cc(C(F)(F)F)ccc1N1CCOCC1)N1CCCC1c1ccc(O)cc1` (centres undefined), for which, in data set [2], the fold change (FC) turned out to be 1.1.
Consider `O=C(Nc1ccccc1N1CCOCC1)N1CCCC1c1ccncc1` (centres undefined), for which the fold change (FC) in data set [2] was found to be 1.1.
On to `O=C(Nc1cc(C(F)(F)F)ccc1N1CCS(=O)(=O)CC1)N1CCCC1c1ccncc1` (centres undefined), for which the fold change (FC) in data set [2] was 1.
Turning to `CC1CN(c2ccc(C(F)(F)F)cc2NC(=O)N2CCCC2c2ccncc2)CC(C)O1` (centres undefined), in data set [2], the fold change (FC) was determined as 1.
In general, Tmax refers to the time from dosing to the highest level. With `O=C(Nc1cc(C(F)(F)F)ccc1N1CCOCC1)N1CCCC1c1ccncc1` (centres undefined), the values for the Activity in data set [5], in data set [6] and in data set [4] were 6.33%, 1.57 mm2 and “Dose-dependent effect”, respectively. The Tmax in data set [7] was found to be 1 h. Also, the outcome in data set [1] and in data set [3] was Active. Moreover, the fold change (FC) in data set [2] was 1.5 and 1.
Take `O=C(Nc1cc(C(F)(F)F)ccc1N1CCOCC1)N1CCCC1c1ccccc1` (centres undefined): the result in data set [1] and in data set [3] was Active. Also, in data set [2], the fold change (FC) was found to be 1.4. Besides, the Activity entry in data set [4] is “Dose-dependent effect”.
On to `O=C(Nc1cc(C(F)(F)F)ccc1N1CCOCC1)N1CCCC1C1CCCCC1` (centres undefined), for which the result in data set [1] and in data set [3] was Active. The Activity entry in data set [4] was “Dose-dependent effect”.
As to `CN1CCN(c2ccc(C(F)(F)F)cc2NC(=O)N2CCCC2c2ccncc2)CC1` (centres undefined), the fold change (FC) in data set [2] was 0.9.
